Values joined by “and” are separate entries in the source; they are usually repeats but may differ in a detail not shown here. Equal values may be shown once.
Legend:
Oryctolagus cuniculus [1] = assay: Evaluation of formation of 3-Methyl-thiazolidin-2-ylideneamine from the radiolabeled compound, orally administered, from rabbit 1,2 liver was analyzed by Gas-liquid chromatographic analysis; assay type: ADME, organism-based; conditions: in vivo, po
Summary of the method: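 Rabbit 1 was given [14C]-labelled parent amide, 100 mg/kg (204.6 dpm/μg), orally by gavage and killed 2 h later. Urine (0-2 h), blood, liver, lung and kidney were collected. Samples were extracted, trimethylsilylated with BSA/pyridine at 70 °C for 12-16 h, and run by GLC on 3% OV-210 at 95 °C against the internal standard 3-ethyl-2-thiazolidinimine. Output is % of radioactivity present as the metabolite, mean of two determinations.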

Oryctolagus cuniculus [2] = assay: Radioactivity measurements were performed following oral administration of the 100 mg/kg in rabbit 6 after 2 hr in plasma; assay type: ADME, organism-based; design: dose 100 mg/kg, route oral; conditions: in vivo
Summary of the method: (§1)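 Male rabbits (900-1060 g) received [14C]-labelled parent amide, 100 mg/kg (251.7 dpm/μg, pH about 4.5), by gavage. At 2 or 6 h they were killed by air injection into the ear vein. Blood was drawn by cardiac puncture; brain and lung were homogenized in water (1 g = 10 mL). Radioactivity is expressed as μg equivalents of parent per g or mL.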

Oryctolagus cuniculus [3] = assay: 100 mg/kg of [14C]- radiolabeled compound was orally (gavage) injected in rabbit 1 lung, and radioactivity content in feces was estimated at; assay type: ADME, organism-based; conditions: in vivo, po
Summary of the method: (§2)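 Rabbit given 100 mg/kg [14C]-labelled drug by gavage, 204.6 dpm/μg, in water/0.1 N HCl at 6.66 mg/mL. Rabbit 1 was killed at 2 h and liver, lung, kidney and blood taken; tissue values are μg equivalents/g and tissue:plasma ratio. Rabbit 3 was kept for urine (0-24, 24-48, 48-72 h) and feces (0-48 h), expressed as % of dose.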

Oryctolagus cuniculus [4] = assay: Evaluation of formation of 3-Methyl-thiazolidin-2-ylideneamine from the radiolabeled compound, orally administered, from rabbit 1 urine was analyzed at 0-2 hr by Gas-liquid chromatographic analysis; conditions: in vivo, po
Oryctolagus cuniculus [5] = assay: Evaluation of formation of 3-Methyl-thiazolidin-2-ylideneamine from the radiolabeled compound, orally administered, from rabbit 2 urine was analyzed at 0-2 hr by Gas-liquid chromatographic analysis; assay type: ADME, organism-based; conditions: in vivo, po, in the assay text read “0-4 hr” for “0-2 hr”
Summary of the method: (§3)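 Rabbit 2 was gavaged twice with [14C]-labelled parent amide, 100 mg/kg each dose (204.6 dpm/μg), 2 h apart, and killed 2 h after the second dose. Urine (0-4 h), blood, liver, lung and kidney were taken. The metabolite was measured by GLC of trimethylsilyl derivatives (3% OV-210, 95 °C, internal standard 3-ethyl-2-thiazolidinimine). Values are % of radioactivity as metabolite, mean of two determinations.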

[6] = Dose that causes approximately 50% lethality in mice, when given intraperitoneally; Value ranges from 1000-1500; assay type: ADME, organism-based; conditions: mouse, in vivo, ip
Oryctolagus cuniculus [7] = assay: 100 mg/kg of [14C]- radiolabeled compound was orally (gavage) administered in rabbit 1, and radioactivity content in lung was estimated; conditions: in vivo, po
Oryctolagus cuniculus [8] = assay: 100 mg/kg of [14C]- radiolabeled compound was orally (gavage) administered in rabbit3, and radioactivity content in urine was estimated at 24-48 h; conditions: rabbit, in vivo, po
Oryctolagus cuniculus [9] = assay: 200 mg/kg of [14C]- radiolabeled compound was orally administered in rabbit2, and radioactivity content in urine was estimated at 0-4 hr; conditions: rabbit, in vivo, po
Oryctolagus cuniculus [10] = assay: Evaluation of formation of 3-Methyl-thiazolidin-2-ylideneamine from the radiolabeled compound, orally administered, from rabbit 2,4 liver was analyzed by Gas-liquid chromatographic analysis; assay type: ADME, organism-based; conditions: in vivo, po; summary of the method: as §3
Oryctolagus cuniculus [11] = assay: 100 mg/kg of [14C]- radiolabeled compound was intravenously (gavage) injected in rabbit3, and radioactivity content in feces was estimated at total hours; assay type: ADME, organism-based; conditions: rabbit, in vivo, po, in the assay text read “orally (gavage) administered” for “intravenously (gavage) injected”; summary of the method: as §2
Oryctolagus cuniculus [12] = assay: 100 mg/kg of [14C]- radiolabeled compound was orally (gavage) injected in rabbit, and radioactivity content in feces was estimated; assay type: ADME, organism-based; conditions: in vivo, po; summary of the method: as §2
Oryctolagus cuniculus [13] = assay: 200 mg/kg of [14C]- radiolabeled compound was intravenously (gavage) injected in rabbit4, and radioactivity content in feces was estimated at 0-48 hr; assay type: ADME, organism-based; conditions: rabbit, in vivo, po, in the assay text read “orally (gavage) administered” for “intravenously (gavage) injected”
Summary of the method: (§4)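 Rabbit given two 100 mg/kg gavage doses of [14C]-labelled drug, 2 h apart, 204.6 dpm/μg, 6.66 mg/mL in water/0.1 N HCl. Rabbit 2 was killed 2 h after the last dose and liver, lung, kidney and plasma taken (μg equivalents/g; tissue:plasma ratio). Rabbit 4 gave urine over 0-4, 0-24, 24-48 and 48-72 h and feces over 0-48 h, as % of dose.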

Oryctolagus cuniculus [14] = assay: 100 mg/kg of [14C]- radiolabeled compound was orally administered in rabbit3, and radioactivity content in urine was estimated at 0-24 hr; conditions: rabbit, in vivo, po
Oryctolagus cuniculus [15] = assay: 100 mg/kg of [14C]- radiolabeled compound was orally (gavage) administered in rabbit3, and radioactivity content in urine was estimated at 48-72 h; conditions: rabbit, in vivo, po
Oryctolagus cuniculus [16] = assay: 100 mg/kg of [14C]- radiolabeled compound was orally (gavage) injected in rabbit kidney, and radioactivity content in feces was estimated; assay type: ADME, organism-based; conditions: in vivo, po; summary of the method: as §2
Oryctolagus cuniculus [17] = assay: 200 mg/kg of [14C]- radiolabeled compound was orally administered in rabbit4, and radioactivity content in urine was estimated at total hours; conditions: rabbit, in vivo, po
[18] = system: Indolethylamine N-methyltransferase (Oryctolagus cuniculus); assay: Compound tested for inhibitory activity against rabbit lung Indoleethylamine-N-methyltransferase at oral dose 25 mg/kg
Oryctolagus cuniculus [19] = assay: Radioactivity measurements were performed following oral administration of the 100 mg/kg in rabbit 7 after 6 hr in plasma; assay type: ADME, organism-based; design: dose 100 mg/kg, route oral; conditions: in vivo; summary of the method: as §1
Oryctolagus cuniculus [20] = assay: Evaluation of formation of 3-Methyl-thiazolidin-2-ylideneamine from the radiolabeled compound, orally administered, from rabbit 2,4 lung was analyzed by Gas-liquid chromatographic analysis; assay type: ADME, organism-based; conditions: in vivo, po; summary of the method: as §3
Oryctolagus cuniculus [21] = assay: Evaluation of formation of 3-Methyl-thiazolidin-2-ylideneamine from the radiolabeled compound, orally administered, from rabbit 2,4 kidney was analyzed by Gas-liquid chromatographic analysis; assay type: ADME, organism-based; conditions: in vivo, po; summary of the method: as §3
Oryctolagus cuniculus [22] = assay: Percent of 3-Methyl-thiazolidin-2-ylideneamine as administered dose was reported in rabbit 1; assay type: ADME, organism-based; conditions: in vivo
Oryctolagus cuniculus [23] = assay: Radioactivity measurements were performed following oral administration of the 100 mg/kg in rabbit 5 after 2 hr in plasma; assay type: ADME, organism-based; design: dose 100 mg/kg, route oral; conditions: in vivo; summary of the method: as §1
Oryctolagus cuniculus [24] = assay: Evaluation of formation of 3-Methyl-thiazolidin-2-ylideneamine from the radiolabeled compound, orally administered, from rabbit 2,4 plasma was analyzed by Gas-liquid chromatographic analysis; assay type: ADME, organism-based; conditions: in vivo, po; summary of the method: as §3
Oryctolagus cuniculus [25] = assay: 200 mg/kg of [14C]- radiolabeled compound was intravenously (gavage) injected in rabbit4, and radioactivity content in feces was estimated at total hours; assay type: ADME, organism-based; conditions: rabbit, in vivo, po, in the assay text read “orally (gavage) administered” for “intravenously (gavage) injected”; summary of the method: as §4

CN1CCS/C1=N\C(=O)CCC(=O)/N=C1/SCCN1C
Radioactivity (Oryctolagus cuniculus [1]): 37.9% | Radioactivity level (Oryctolagus cuniculus [2]): 21.1 µg/mL | Tissue to plasma ratio (Oryctolagus cuniculus [3]): 1.5 | Percent of urinary radioactivity (Oryctolagus cuniculus [4]): 57.2% | Radioactivity (Oryctolagus cuniculus [5]): 44.7% | LD50 [6]: 1000 mg/kg | Radioactivity concentration (Oryctolagus cuniculus [7]): 36.3 µg/g | Administered dose (Oryctolagus cuniculus [8]): 0.8% | Administered dose (Oryctolagus cuniculus [9]): 24% | Radioactivity (Oryctolagus cuniculus [10]): 34.4% | Administered dose (Oryctolagus cuniculus [11]): 90.7% | Administered dose (Oryctolagus cuniculus [12]): 9% and 1% | Administered dose (Oryctolagus cuniculus [13]): 6% | Administered dose (Oryctolagus cuniculus [14]): 85.9% | Administered dose (Oryctolagus cuniculus [15]): 0.2% | Tissue concentration (Oryctolagus cuniculus [16]): 211 µg/g | Administered dose (Oryctolagus cuniculus [17]): 88% | inhibition [18]: 76.1% | Radioactivity level (Oryctolagus cuniculus [19]): 4.1 µg/mL | Radioactivity (Oryctolagus cuniculus [20]): 75.4% | Radioactivity (Oryctolagus cuniculus [21]): 65.3% | Administered dose (Oryctolagus cuniculus [22]): 27.9% | Radioactivity level (Oryctolagus cuniculus [23]): 14.2 µg/mL | Radioactivity (Oryctolagus cuniculus [24]): 48.9% | Administered dose (Oryctolagus cuniculus [25]): 94%

Source: ChEMBL document CHEMBL1121475, “Inhibitors of indoleethylamine N-methyltransferase. Derivatives of 3-methyl-2-thiazolidinimine. In vitro, in vivo, and metabolic studies” (J Med Chem, 1980)
